# ChEMBL document CHEMBL1121767, “Synthesis and in vitro antimicrobial property of o-carborane derivatives” (1981)
# Tests used:
# [1] = tested on: Trichophyton benhamiae; assay: In vitro antifungal activity against Trichophyton asteroides; type: functional, tricophyton asteroides
# Method in brief: (§1)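 Clinical isolates kept on Sabouraud's dextrose agar at 28 °C. Inocula at 1 × 10^5 CFU/mL: C. albicans yeast cells grown 48 h in Sabouraud's dextrose broth; A. fumigatus and T. asteroides conidia grown 14 days in that broth with 0.1% Tween 80. Microtiter twofold dilution in Sabouraud's dextrose broth, 100 to […] µg/mL, methanol ≤2%. Sealed, 37 °C, 48 h. MIC is the lowest concentration without visible growth.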
# [2] = tested on: Aspergillus fumigatus; assay: In vitro antifungal activity against Aspergillus fumigatus; type: functional; method in brief: as §1
# [3] = tested on: Candida albicans; assay: In vitro antifungal activity against Candida albicans; type: functional; method in brief: as §1
MIC [1],MIC [2],MIC [3],Structure (SMILES)
< 0.1 µg/mL,3.1 µg/mL,3.1 µg/mL,Clc1ccccc1C(c1ccccc1)(c1ccccc1)n1ccnc1 [CLOTRIMAZOLE]
3.1 µg/mL,3.1 µg/mL,1.6 µg/mL,C[C@@H]1[C@H](O)[C@@H](C)/C=C/C=C/C=C/C=C/C=C/C=C/C=C/[C@H](O[C@@H]2O[C@H](C)[C@@H](O)[C@H](N)[C@@H]2O)C[C@@H]2O[C@](O)(C[C@@H](O)C[C@@H](O)[C@H](O)CC[C@@H](O)C[C@@H](O)CC(=O)O[C@H]1C)C[C@H](O)[C@H]2C(=O)O [AMPHOTERICIN B]
